Our source for the IC50 and Activity values is ChEMBL document CHEMBL4425094, “Novel Benzo[a]quinolizidine Analogs Induce Cancer Cell Death through Paraptosis and Apoptosis” (J Med Chem, 2016).

Calls of active or inactive are those of the source. The rule behind the calls is not given here.

One assay concerns K562. Briefly: Cytotoxicity against human K562 cells assessed as cell growth inhibition after 24 hrs by MTT assay. Conditions: K562, 24 h. It is filed as functional, cell-based. The method in brief:
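Cells seeded 24 h in RPMI 1640 + 10% FBS. RWPE-1 was kept in K-SFM with bovine pituitary extract and EGF. Cells then exposed to compounds for 24 h at 37 °C, 5% CO2, with DMSO vehicle and docetaxel as positive control. MTT added for 4 h, absorbance read at 570 nm. Triplicate runs, IC50 reported as mean of three experiments.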
For orientation: Formazan colour is commonly taken as a measure of viable cells.

Assay [1] deals with PC-3. Briefly: Induction of cell cycle arrest in human PC3 cells assessed as accumulation in G0/G1 phase at 0.5 uM after 24 hrs by […]propidium iodide based flow cytometric analysis (reference value: 43.5 to 62.5 %). It counts as functional. A general note: Flow cytometry measures light scatter and fluorescence of single cells or particles in a stream.
In assay [2] the test system is PC-3. Briefly: Induction of cell cycle arrest in human PC3 cells assessed as accumulation in G2 phase at 2 uM after 24 hrs by […]propidium iodide based flow cytometric analysis (reference value: 16.3 to 25 %). It is filed as functional.
The test system of assay [3] is PC-3. Briefly: Induction of apoptosis in human PC3 cells assessed as necrotic cells at 2 uM after 24 hrs by Annexin V-FITC/propidium iodide based flow cytometric analysis (reference value: 1.1 %). It counts as functional. The procedure, abridged: (§1)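 PC3 cells exposed to 0.5, 1 or 2 μM for 24 h, then stained with Annexin V-FITC and PI and analyzed by FACSCalibur flow cytometry. Populations assigned as necrotic (Annexin V−/PI+), late apoptotic (double positive), normal (Annexin V−/PI−) and early apoptotic (Annexin V+/PI−). DMSO vehicle control.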

For assay [4], the system named is PC-3. Briefly: Induction of cytoplasmic vacuolation in human PC3 cells assessed as formation of small vacuoles at 1 uM after 4 hrs by phase-contrast microscopic analysis. It is filed as functional, cell-based. The method in brief:
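PC3 cells in RPMI 1640 with 10% FBS at 37 °C, 5% CO2, treated with 1 μM agent for 0−24 h; DMSO vehicle control. Vacuole appearance, size and number followed over time by phase-contrast microscopy at constant magnification.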

Assay [5] concerns PC-3. Briefly: Induction of ER stress in human PC3 cells assessed as upregulation of GRP78 after 4 hrs by Western blot analysis. It is filed as functional, cell-based. The method in brief:
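PC3 cells in RPMI 1640 with 10% FBS, treated with compound for timed intervals. DMSO vehicle control. Lysis in RIPA buffer, 40 μg protein per lane on SDS-PAGE, transfer to nitrocellulose. Primary antibodies overnight at 4 °C, HRP-secondary 45 min, ECL detection. GAPDH or β-actin used as loading control.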
Background: A western blot detects proteins with antibodies after separation by electrophoresis.

For assay [6], the system named is PC-3. Briefly: Induction of ER stress in human PC3 cells assessed as activation of XBPI mRNA incubated for 22 hrs after ER stress inhibitor 4-PBA exposure for 2 hrs by Western blot analysis. It is filed as functional, cell-based. The procedure, abridged: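 PC3 cells pretreated 2 h with 4-PBA (100 μM), then compound added for a further 22 h. Viability measured by MTT. GRP78 assessed by Western blot, along with XBP1 mRNA splicing analysis. Morphology by phase contrast.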

Assay [7] concerns PC-3. Briefly: Induction of morphological changes in human PC3 cells incubated for 22 hrs after ER stress inhibitor 4-PBA exposure for 2 hrs by phase-contrast microscopic analysis. It is filed as functional, cell-based. The procedure, abridged:
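PC3 cells pretreated 2 h with 100 μM 4-PBA (ER stress inhibitor), then exposed to agent for a further 22 h. Morphology by phase-contrast microscopy; viability by MTT in parallel.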

In assay [8] the test system is PC-3. Briefly: Induction of vacuolization in human PC3 cells in presence of AcT-D after 24 hrs by phase-contrast microscopic analysis. It counts as functional, cell-based. The method in brief:
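PC3 cells pretreated with 10 μM actinomycin D or 5 μM cycloheximide, then treated with agent for 24 h. Vacuolization imaged by phase-contrast microscopy; viability by MTT.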

Assay [9] has as its system PC-3. Briefly: Induction of fusion of autophagosomes with lysosomes in human PC3 cells transfected with mRFP-GFP-LC3 at 1 uM after 8 hrs by fluorescence microscopic analysis. It counts as functional, cell-based. The procedure, abridged:
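PC3 cells transfected with an mRFP-GFP-LC3 reporter plasmid, then treated 8 h with 1 μM test agent or 0.5 μM rapamycin (autophagy inducer). Imaged by confocal fluorescence microscopy: yellow puncta (overlapping red/green) scored as autophagosomes, red-only puncta as autolysosomes, since GFP is quenched in acidic lysosomes.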

Assay [10] relates to PC-3. Briefly: Induction of autophagy in human PC3 cells assessed as vacuole formation at 1 uM after 24 hrs in presence of PI3K inhibitor 3-MA by phase-contrast microscopic analysis. It is filed as functional, cell-based. The method in brief:
(§2)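 PC3 cells were pretreated with the autophagy inhibitor (3-MA or E64d), then exposed to 1 μM test agent for 24 h. Morphology was imaged by phase-contrast microscopy, and viability was read by MTT at 570 nm. Comparison was against agent-only cells.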

For assay [11], the system named is PC-3. Briefly: Cytotoxicity against human PC3 cells assessed as reduction in cell viability at 1 uM after 24 hrs in presence of PI3K inhibitor 3-MA by MTT assay. It is filed as functional, cell-based. The method in brief:
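PC3 cells pretreated with autophagy inhibitor 3-MA or E64d, then given 1 μM compound for 24 h. Viability measured by MTT (4 h, 570 nm). Morphology checked by phase-contrast microscopy.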

Assay [12] relates to PC-3. Briefly: Induction of autophagy in human PC3 cells assessed as vacuole formation at 1 uM after 24 hrs in presence of […] inhibitor E-64d by phase-contrast microscopic analysis. It is filed as functional, cell-based. The method in brief: as §2
The test system of assay [13] is PC-3. Briefly: Induction of autophagy in human PC3 cells transfected with LC3-targeting siRNA assessed as vacuole formation at 1 uM after 24 hrs by phase-contrast microscopic analysis. It is filed as functional, cell-based. The procedure, abridged: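 PC3 cells plated at 20−30% confluency, then transfected 24 h later with 50 nM LC3-targeting or scrambled siRNA by lipofection. After 48 h they were exposed to 1 μM agent for a further 24 h, followed by phase-contrast imaging and Western blotting.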

The test system of assay [14] is PC-3M. Briefly: Antitumor activity against human PC3M-lluc-C6 cells xenografted in athymic Balb/c mouse assessed as tumor weight at 15 mg/kg, ip administered every 2 days for 18 days (reference value: 0.71 +/- 0.06 g). It is filed as functional.
In assay [15] the test system is PC-3M. Briefly: Antiproliferation activity against human PC3M-lluc-C6 cells xenografted in athymic Balb/c mouse assessed as decrease in cell viability at 15 mg/kg, ip administered every 2 days for 18 days by H and E staining based microscopic analysis. It counts as functional, organism-based. The procedure, abridged:
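Male BALB/c-nu mice, 6 weeks old, each given 5 × 10^6 PC3M-luc-C6 cells subcutaneously in the right anterior flank. At ~0.1 cm3 tumor, groups of n = 5 received 15 mg/kg i.p. every 2 days. Docetaxel 15 mg/kg was the positive control. Tumor tissue stained with H&E or anti-Ki67 (1:500) overnight at 4 °C, HRP/DAB, hematoxylin counterstain, examined by microscopy.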

Assay [16] has as its system PC-3. Briefly: Induction of apoptosis in human PC3 cells after 24 hrs by Annexin V-FITC/propidium iodide based flow cytometric analysis. It is filed as functional, cell-based. The method in brief:
as §1

The test system of assay [17] is PC-3M. Briefly: Induction of immature autophagy i in human PC3M-lluc-C6 cells xenografted in athymic Balb/c mouse assessed as increase in p62 protein levels at 15 mg/kg, ip administered every 2 days for 18 days by Western blot and immunohistochemical staining method. It is filed as functional, organism-based. The method in brief: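 Male athymic BALB/c-nu mice (6 weeks) carried subcutaneous right-flank PC3M-luc-C6 xenografts (5 × 10^6 cells). At ~0.1 cm3 they were grouped (n = 5) and given 15 mg/kg i.p. suspension every 2 days; placebo and docetaxel 15 mg/kg were controls. Tumors were analyzed by Western blot and by immunohistochemistry (anti-LC3 1:800, anti-p62 1:500, overnight 4 °C, HRP/DAB, hematoxylin counterstain).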

Broadly, the IC50 is the concentration needed to halve the response being measured. Take `Cc1cc(C)cc(COc2cc3c(cc2OCc2cc(C)cc(C)c2)[C@@H]2C[C@H](O)C[C@@H](C)N2CC3)c1` (racemic): in the assay on K562, the IC50 worked out at 1.44 µM. Further, the Activity in the assay on PC-3 [1] is 63.8 - 70.2%; in the assay with PC-3 [2], 10.8 - 12.3%; in the assay on PC-3 [3], 3.1%; in the assay on PC-3M [14] it was 0.42 g; in the assay with PC-3 [16], “Dose-dependent effect”. Further, the outcome in the assay on PC-3 [4], in the assay with PC-3 [5], in the assay on PC-3 [12], with PC-3M [15] and in the assay on PC-3M [17] was Active. For the same compound, the result in the assay on PC-3 [6], with PC-3 [7], in the assay with PC-3 [8], in the assay on PC-3 [9], in the assay with PC-3 [10] and in the assay with PC-3 [11] was inactive. Besides, the outcome in the assay on PC-3 [13] was inactive.
